Reference: ChEMBL document CHEMBL3763044, “Pyridoxine hydroxamic acids as novel HIV-integrase inhibitors” (Bioorg Med Chem Lett, 2016)

Tests used:
[1] = Cytotoxicity against human MT4 cells; type: cell-based
Procedure, shortened: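 Cytotoxicity measured in MT-4 cells in parallel with the 7-day multi-cycle antiviral assay. CC50 is the mean of at least three experiments.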

[2] = tested on: Human immunodeficiency virus 1; assay: Antiviral activity against luciferase-bearing envelope-defective HIV-1 NL4-3 pseudotype virus infected in human MT4 cells co-infected with HIV1 HXBc2 envelope by single cycle infection assay; type: functional, organism-based; details: Human immunodeficiency virus 1, NL4-3, MT4
Procedure, shortened: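 Single-cycle infection of MT-4 cells with a luciferase-bearing env-defective NL-4.3 virus pseudotyped with HIV-1 env (HXBc2), read by luciferase. EC50 is the mean of at least three experiments.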

[3] = Inhibition of HIV integrase strand transfer activity; design: species or system Human immunodeficiency virus
Procedure, shortened: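 Strand-transfer assay on purified integrase using 3'-processed oligonucleotides. % inhibition = [1 − (sample counts/mean positive control)] × 100, plotted against log molar concentration. IC50 is taken from a sigmoidal dose-response fit with variable slope and is the mean of at least three experiments.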

[4] = Inhibition of […] reverse transcriptase
[5] = biological target: Human immunodeficiency virus type 1 integrase (Human immunodeficiency virus 1, UniProt Q7ZJM1, N155H); assay: Inhibition of HIV integrase N155H mutant
Chain of Human immunodeficiency virus type 1 integrase (Q7ZJM1 entry or part of it N155H): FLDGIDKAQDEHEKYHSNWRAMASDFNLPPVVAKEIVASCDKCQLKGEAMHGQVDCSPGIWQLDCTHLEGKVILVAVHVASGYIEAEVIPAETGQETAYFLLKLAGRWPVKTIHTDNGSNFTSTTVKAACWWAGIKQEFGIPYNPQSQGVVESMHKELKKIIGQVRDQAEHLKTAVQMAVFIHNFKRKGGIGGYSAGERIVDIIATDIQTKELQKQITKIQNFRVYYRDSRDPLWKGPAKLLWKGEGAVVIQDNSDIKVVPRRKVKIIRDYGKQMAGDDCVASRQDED

[6] = Therapeutic index, ratio of CC50 for human MT4 cells to EC50 for luciferase-bearing envelope-defective HIV-1 NL4-3 pseudotype virus infected in human MT4 cells co-infected with HIV1 HXBc2 envelope; type: cell-based; details: read-out: Ratio CC50/EC50
[7] = biological target: RNA-directed RNA polymerase (Hepacivirus hominis, UniProt O39930); assay: Inhibition of HCV RNA polymerase
Chain of RNA-directed RNA polymerase (O39930 whole entry): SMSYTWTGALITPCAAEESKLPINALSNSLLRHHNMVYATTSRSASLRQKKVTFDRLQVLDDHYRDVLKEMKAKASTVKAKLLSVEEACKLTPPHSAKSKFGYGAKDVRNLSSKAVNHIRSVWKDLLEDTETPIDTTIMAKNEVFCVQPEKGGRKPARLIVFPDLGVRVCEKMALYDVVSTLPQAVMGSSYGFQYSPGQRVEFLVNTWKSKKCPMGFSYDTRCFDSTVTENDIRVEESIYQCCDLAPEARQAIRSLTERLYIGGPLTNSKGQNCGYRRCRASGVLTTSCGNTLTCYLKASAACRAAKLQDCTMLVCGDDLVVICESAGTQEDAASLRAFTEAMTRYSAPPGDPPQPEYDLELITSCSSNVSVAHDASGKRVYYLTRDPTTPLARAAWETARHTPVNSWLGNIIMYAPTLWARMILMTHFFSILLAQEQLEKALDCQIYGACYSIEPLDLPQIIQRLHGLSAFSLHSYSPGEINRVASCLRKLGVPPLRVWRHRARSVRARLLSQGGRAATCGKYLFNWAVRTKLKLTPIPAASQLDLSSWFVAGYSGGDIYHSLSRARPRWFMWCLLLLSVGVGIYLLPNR

[8] = Plasma protein binding in rat by Rapid Equilibrium Dialysis method; type: ADME, cell-free; details: read-out: PPB (converted)
Procedure, shortened: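 Protein binding measured by rapid equilibrium dialysis.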

[9] = Plasma concentration in rat at 50 mg/kg after 18 hrs; type: ADME, organism-based
Procedure, shortened: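 Female Sprague-Dawley rats (8) given 50 mg/kg orally, with blood collected at 7 time points after dosing.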

[10] = tested on: Human immunodeficiency virus 1; assay: Antiviral activity against luciferase-bearing envelope-defective HIV-1 NL4-3 pseudotype virus infected in human MT4 cells co-infected with HIV1 HXBc2 envelope after 7 days by multi-cycle assay; type: functional, organism-based; details: Human immunodeficiency virus 1, NL4-3, MT4, 168 h
Procedure, shortened: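 Multi-cycle antiviral assay run for 7 days in MT-4 cells, in parallel with the cytotoxicity assay. EC50 is the mean of at least three experiments.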

[11] = Half life in Sprague-Dawley rat at 5 mg/kg, iv and 50 mg/kg, po by LC/MS/MS analysis; type: ADME, organism-based; details: in vivo
Procedure, shortened: (§1)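 Female Sprague-Dawley rats randomly assigned to two groups: 13 rats dosed 5 mg/kg intravenously, 8 rats dosed 50 mg/kg orally. Blood collected at 7 time points after dosing. Bioavailability taken over 24 h.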

[12] = tested on: Human immunodeficiency virus; assay: Ratio of EC50 for HIV integrase assessed as accumulation of 2-LTR to IC50 for HIV integrase strand transfer activity
Salmonella typhimurium = assay: Mutagenicity in Salmonella typhimurium by Ames test; type: toxicity, organism-based; details: salmonella enterica subsp. enterica serovar typhimurium
[13] = Lipophilicity Log P of the compound; type: physicochemical; details: octanol/water
[14] = Oral bioavailability in Sprague-Dawley rat at 50 mg/kg after 24 hrs by LC/MS/MS analysis; type: ADME, organism-based; details: in vivo; procedure, shortened: as §1
[15] = tested on: Human immunodeficiency virus; assay: Ratio of EC90 for HIV integrase assessed as accumulation of 2-LTR to IC50 for HIV integrase strand transfer activity

Row | SMILES | EC50 [2] [µM] | IC50 [3] [µM] | CC50 [1] [µM] | other results
1 | O=C(NO)c1ncc(/C=C/c2ccc(F)cc2)c(CO)c1O | > 10 | > 100 | 50 | –
2 | O=C(NO)c1ncc(COc2ccc(F)cc2)c(CO)c1O | 0.007 | 0.041 | 27 | –
3 | O=C(NO)c1ncc(CS(=O)(=O)Cc2ccc(F)cc2)c(CO)c1O | 4.35 | 2.3 | 16 | –
4 | O=C(NO)c1ncc(CSc2ccc(F)cc2)c(CO)c1O | – | 0.25 | – | –
5 | O=C(NO)c1ncc(CCCc2ccc(F)cc2)c(CO)c1O | 0.5 | 0.55 | 2 | –
6 | O=C(CC1CCCCC1)Nc1cnc(C(=O)NO)c(O)c1CO | 11 | – | 50 | –
7 | O=C(NO)c1ncc(CS(=O)(=O)c2ccc(F)cc2)c(CO)c1O | 9.3 | 10 | 50 | –
8 | O=C(NO)c1ncc(CNc2ccc(F)cc2)c(CO)c1O | 0.02 | 0.025 | 50 | –
9 | O=C(Cc1ccc(F)c(Cl)c1)Nc1cnc(C(=O)NO)c(O)c1CO | 0.025 | 0.029 | 22 | EC50 [4]: > 50 µM; EC50 [5]: > 0.3 µM; selectivity ratio [6]: > 1000; EC50 [7]: > 50 µM; fraction unbound [8]: 0.11; concentration at 18 h [9]: > 25 nM; EC50 [10]: 0.128 µM; half-life [11]: 43.8 min; Ratio [12]: 7; Activity (Salmonella typhimurium): Non-toxic; logP [13]: 0.6; bioavailability [14]: 25%; Ratio [15]: 10

Continued, in another order:

Row | EC50 [2] [µM] | IC50 [3] [µM] | SMILES | CC50 [1] [µM] | other results
10 | 0.04 | 0.328 | O=C(Nc1ccc(F)cc1)c1cnc(C(=O)NO)c(O)c1CO | 50 | –
11 | 0.076 | 0.327 | O=C(NO)c1ncc(CCc2ccc(F)cc2)c(CO)c1O | 21 | –
12 | 0.1 | – | O=C(Cc1ccccc1)Nc1cnc(C(=O)NO)c(O)c1CO | 54 | –
13 | 0.1 | – | O=C(Cc1ccc(F)c(F)c1)Nc1cnc(C(=O)NO)c(O)c1CO | 51 | –
14 | 0.04 | – | O=C(Cc1ccc(Cl)c(Cl)c1)Nc1cnc(C(=O)NO)c(O)c1CO | 50 | –
15 | 1.86 | – | O=C(Cc1ccc2c(c1)OCO2)Nc1cnc(C(=O)NO)c(O)c1CO | 50 | –
16 | 6.3 | 0.3 | O=C(Nc1cnc(C(=O)NO)c(O)c1CO)c1ccc(F)cc1 | 50 | –
17 | 2 | 2.3 | O=C(NCCc1ccc(F)cc1)c1cnc(C(=O)NO)c(O)c1CO | 23 | –
18 | 0.015 | 0.08 | O=C(NO)c1ncc(COCc2ccc(F)cc2)c(CO)c1O | 11 | –
19 | 0.4 | – | O=C(Cc1cc(F)cc(F)c1)Nc1cnc(C(=O)NO)c(O)c1CO | 31 | –
20 | 1.5 | – | COc1ccc(CC(=O)Nc2cnc(C(=O)NO)c(O)c2CO)cc1 | 25 | –
21 | 0.695 | 0.55 | O=C(NO)c1ncc(CNCc2ccc(F)cc2)c(CO)c1O | 20 | –
22 | 4.5 | – | Cc1ccc(CC(=O)Nc2cnc(C(=O)NO)c(O)c2CO)cc1 | 32 | –
